From ChEMBL document CHEMBL4622973, “Discovery of Potent Small-Molecule SIRT6 Activators: Structure-Activity Relationship and Anti-Pancreatic Ductal Adenocarcinoma Activity” (J Med Chem, 2020)
Activity calls are given as the source filed them. No cut-off for these calls is given here.

Key:
Histone deacetylase 9 = Histone deacetylase 9 (Homo sapiens, UniProt Q9UKV0); assay: Inhibition of HDAC9 (unknown origin) by FDL assay
Method in brief: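 Selectivity testing by FDL assay at concentrations up to 200 µM. SIRT1-2 assays run by an outside contract provider. Values reported as IC50.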

[1] = target: T1, NAD-dependent protein deacylase sirtuin-6 (Homo sapiens, UniProt Q8N6T7); assay: Binding affinity to N-terminal his-tagged human SIRT6 expressed in Escherichia coli M15 [pREP4] assessed as change in melting temperature at 20 uM by SYPRO orange dye based DSF assay
[2] = target: T1, NAD-dependent protein deacylase sirtuin-6; assay: […] in human BxPC3 cells assessed as reduction in Lin28b expression levels at 25 uM incubated for 72 hrs by Western blot analysis; type: cell-based; conditions: BXPC-3
Method in brief: (§1)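 Cells incubated 72 h with various compound concentrations; whole-cell RIPA lysates with protease inhibitors, BCA-normalised, separated on 12% SDS-PAGE, transferred to PVDF, blocked in 5% milk or BSA. Probed 10 h at 4 °C with antibodies to SIRT6, acetyl-H3K9/K18/K56, total H3, Lin28b, Myc, IGF2BP3, β-actin; HRP secondary, chemiluminescent detection.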

[3] = target: T1, NAD-dependent protein deacylase sirtuin-6; assay: […] in human PANC1 cells assessed as reduction in H3K18ac levels incubated for 72 hrs by Western blot analysis; type: cell-based; conditions: PANC-1; method in brief: as §1
BXPC-3 [4] = assay: Inhibition of colony formation in human BxPC3 cells incubated for 9 to 18 days by crystal violet staining based assay; type: functional, cell-based
Method in brief: (§2)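 Cells are seeded per well at the line-specific density: BXPC-3 750, PANC-1 500, AsPC-1 2200, MIAPaCa-2 500. Compound at several concentrations is added after 24 h. Incubation runs 9–18 days (BXPC-3 18 days, PANC-1 14 days). Cells are then fixed with 4% paraformaldehyde and stained with crystal violet, and colonies of more than 50 cells are counted.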

[5] = target: T1, NAD-dependent protein deacylase sirtuin-6; assay: Binding affinity to SIRT6 in human BxPC3 cells assessed as protection of SIRT6 protein from temperature-dependent degradation at 25 uM incubated for 72 hrs by CETSA; type: cell-based; conditions: BXPC-3
Method in brief: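 Cells treated with compound (25 μM) or DMSO for 72 h, washed, resuspended in PBS with protease inhibitor cocktail, split into aliquots heated 3 min at a temperature gradient. Lysed by three freeze–thaw cycles, centrifuged at 4 °C for 15 min; soluble SIRT6 in supernatant detected by western blot. Triplicate.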

[6] = Half life in Sprague-Dawley rat at 2 mg/kg, iv after 0.25 to 24 hrs by LC-MS/MS analysis; type: ADME, organism-based; conditions: in vivo
Method in brief: (§3)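 Male Sprague-Dawley rats, 6-8 weeks old. Dosing solution of 10 (PO) or 2 (IV) mg/mL in 5% DMSO, 10% Solutol and 85% saline, pH 7. Blood taken by cardiac puncture at 0.083–24 h (PO) or 0.25–24 h (IV). Plasma levels measured by LC-MS/MS. Values are mean ± SD, n = 3.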

[7] = target: T1, NAD-dependent protein deacylase sirtuin-6; assay: […] in human PANC1 cells assessed as reduction in H3K9ac levels incubated for 72 hrs by Western blot analysis; type: cell-based; conditions: PANC-1; method in brief: as §1
ASPC1 = assay: Inhibition of cell migration of human AsPC1 cells at 10 umol/L incubated for 24 hrs by inverted microscopy relative to control; type: functional; conditions: ASPC1, 24 h
Method in brief: (§4)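 PDAC cells are grown to a confluent monolayer at 37 °C in 5% CO2. The monolayer is scratched with a 200 μL pipette tip to make a gap of constant width, then washed with PBS. Cells are exposed to a range of compound concentrations. They are imaged by inverted microscope after 24 h. Migrated cells are counted by hand, and inhibition is expressed relative to untreated wells (100%).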

BXPC-3 [8] = assay: Antiproliferative activity against human BxPC3 cells assessed as reduction in cell viability incubated for 72 hrs by MTT assay; type: functional, cell-based
Method in brief: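 PDAC cells grown in DMEM or RPMI1640 with 10% FBS and penicillin/streptomycin at 37 °C, 5% CO2. Plated in triplicate, then treated with a concentration series for 72 h. Viability read by MTT. IC50 calculated from dose-response curves.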

[9] = Cmax in Sprague-Dawley rat at 2 mg/kg, iv after 0.25 to 24 hrs by LC-MS/MS analysis; type: ADME, organism-based; set-up: dose 2 mg/kg, route intravenous; conditions: in vivo; method in brief: as §3
[10] = Tmax in Sprague-Dawley rat at 2 mg/kg, iv after 0.25 to 24 hrs by LC-MS/MS analysis; type: ADME, organism-based; conditions: in vivo
Method in brief: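 Male Sprague-Dawley rats, 6–8 weeks old, received a single dose of 10 mg/kg p.o. or 2 mg/kg i.v. The vehicle was 5% DMSO, 10% Solutol and 85% saline at pH 7. Blood was taken by cardiac puncture at 0.083–24 h (p.o.) or 0.25–24 h (i.v.), and plasma was measured by LC-MS/MS. Values are mean ± SD, n = 3.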

[11] = target: T1, NAD-dependent protein deacylase sirtuin-6; assay: In-vivo activation of SIRT6 in BALB/c nude mouse xenografted with human PANC1 cells assessed as reduction in Lin28b expression at 150 mg/kg/day, po for 30 days by IHC analysis; type: functional, organism-based; conditions: PANC-1
Method in brief: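 Female BALB/c nude mice (6–8 weeks) bearing subcutaneous PANC-1 xenografts (5×10⁶–1×10⁷ cells, right flank), randomised at 130–150 mm³ tumours; oral dosing daily for 30 days versus vehicle (n=6). Tumour tissue stained by immunohistochemistry.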

PANC-1 [12] = assay: Induction of apoptosis in human PANC1 cells incubated for 48 hrs by propidium iodide and Annexin V-FITC staining based flow cytometry; type: functional, cell-based
Method in brief: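 PANC-1 and BXPC-3 cells seeded in 6-well plates and treated with a concentration series for 48 h. Stained with Annexin V-FITC and propidium iodide for 10 min in the dark. Annexin V+ populations measured by flow cytometry.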

MIA PaCa-2 = assay: Inhibition of cell migration of human MIAPaCa2 cells at 10 umol/L incubated for 24 hrs by inverted microscopy relative to control; type: functional; conditions: MIA PaCa-2, 24 h; method in brief: as §4
[13] = target: T1, NAD-dependent protein deacylase sirtuin-6; assay: Activation of N-terminal his-tagged human SIRT6 expressed in Escherichia coli M15 [pREP4] assessed as increase in deacetylation activity incubated for 2 hrs using Ac-RYQK(Ac)-AMC substrate by FDL assay relative to control
BXPC-3 [14] = assay: Induction of cell cycle arrest in human BxPC3 cells assessed as increase in accumulation at G2 phase incubated for 48 hrs by propidium iodide staining based flow cytometry; type: functional
Method in brief: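 PANC-1 and BXPC-3 cells in 6-well plates treated with a concentration series for 48 h. Stained with 50 µg/mL propidium iodide for 30 min in the dark. DNA content analysed by flow cytometry for cell-cycle phase distribution.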

PANC-1 [15] = assay: Inhibition of colony formation in human PANC1 cells incubated for 9 to 18 days by crystal violet staining based assay; type: functional, cell-based; method in brief: as §2
[16] = AUC (0 to t) in Sprague-Dawley rat at 2 mg/kg, iv after 0.25 to 24 hrs by LC-MS/MS analysis; type: ADME, organism-based; conditions: in vivo; method in brief: as §3
BXPC-3 [17] = assay: Inhibition of cell migration of human BxPC3 cells at 10 umol/L incubated for 24 hrs by inverted microscopy relative to control; type: functional; conditions: BXPC-3, 24 h; method in brief: as §4
NCI-H526 = assay: Antiproliferative activity against human NCI-H526 cells assessed as reduction in cell viability incubated for 72 hrs by MTT assay; type: functional, cell-based

T1 sequence (Q8N6T7 whole entry): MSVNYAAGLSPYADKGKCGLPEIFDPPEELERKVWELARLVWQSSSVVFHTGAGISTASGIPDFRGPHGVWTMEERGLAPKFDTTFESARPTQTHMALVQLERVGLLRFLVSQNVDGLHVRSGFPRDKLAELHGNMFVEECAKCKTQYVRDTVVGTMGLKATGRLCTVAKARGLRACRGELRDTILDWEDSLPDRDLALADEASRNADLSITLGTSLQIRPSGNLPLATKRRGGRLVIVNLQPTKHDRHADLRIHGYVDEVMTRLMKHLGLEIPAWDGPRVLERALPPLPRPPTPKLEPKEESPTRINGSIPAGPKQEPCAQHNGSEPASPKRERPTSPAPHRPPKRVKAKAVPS
Sequence of Histone deacetylase 9 (Q9UKV0 whole entry): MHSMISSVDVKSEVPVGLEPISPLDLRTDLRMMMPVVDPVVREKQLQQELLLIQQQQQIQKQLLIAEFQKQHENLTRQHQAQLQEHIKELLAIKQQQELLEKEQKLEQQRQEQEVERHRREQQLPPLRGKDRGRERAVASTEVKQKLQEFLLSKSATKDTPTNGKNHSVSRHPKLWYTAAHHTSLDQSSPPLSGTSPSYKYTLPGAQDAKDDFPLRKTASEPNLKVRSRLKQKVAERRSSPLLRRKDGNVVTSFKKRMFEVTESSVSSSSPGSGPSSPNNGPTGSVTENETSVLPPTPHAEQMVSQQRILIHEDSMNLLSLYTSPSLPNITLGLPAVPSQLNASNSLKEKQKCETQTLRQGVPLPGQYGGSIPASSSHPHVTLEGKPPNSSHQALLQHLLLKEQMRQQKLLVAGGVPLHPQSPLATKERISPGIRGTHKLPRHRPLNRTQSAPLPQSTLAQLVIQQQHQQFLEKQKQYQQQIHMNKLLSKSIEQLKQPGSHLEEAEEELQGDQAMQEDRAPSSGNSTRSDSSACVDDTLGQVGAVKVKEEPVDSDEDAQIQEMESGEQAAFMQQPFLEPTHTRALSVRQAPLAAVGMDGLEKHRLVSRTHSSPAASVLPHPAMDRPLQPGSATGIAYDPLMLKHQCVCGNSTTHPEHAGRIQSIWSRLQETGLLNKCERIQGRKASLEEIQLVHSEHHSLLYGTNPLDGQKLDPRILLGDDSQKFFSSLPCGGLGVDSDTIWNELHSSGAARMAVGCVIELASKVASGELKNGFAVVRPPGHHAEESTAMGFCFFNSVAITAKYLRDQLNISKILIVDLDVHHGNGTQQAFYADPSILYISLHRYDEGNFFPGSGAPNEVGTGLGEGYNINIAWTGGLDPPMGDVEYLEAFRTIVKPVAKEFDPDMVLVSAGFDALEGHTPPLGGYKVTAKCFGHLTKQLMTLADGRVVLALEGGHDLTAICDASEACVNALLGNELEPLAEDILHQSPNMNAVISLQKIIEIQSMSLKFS

For `O=C(NC(c1ccccc1)c1ccccc1)c1cc(-c2cc3ccccc3o2)nc2ccccc12`, the IC50 (Histone deacetylase 9) was > 200 µM, the ΔTm [1] was 1.01 °C and the inhibition [2] was “Active”. The inhibition [3] was “Dose-dependent effect”, the inhibition (BXPC-3 [4]) was “Dose-dependent effect” and the Activity [5] was “Active”. The t1/2 [6] was 544 min, the inhibition [7] was “Dose-dependent effect” and the inhibition at 10 µM (ASPC1) was 55.4%. The Activity (BXPC-3 [8]) was “Dose-dependent effect”, the IC50 (BXPC-3 [8]; BXPC-3, 72 h) was 8.27 µM and the Cmax [9] was 5120 ng/mL. The Tmax [10] was 4.8 min, the Activity [11] was “Active” and the Activity (PANC-1 [12]) was “Dose-dependent effect”. For the same molecule, the inhibition at 10 µM (MIA PaCa-2) was 57.2%, the EC1.5 [13] was 0.58 µM and the EC50 [13] was 5.35 µM. For the same molecule, the Activity (BXPC-3 [14]) was “Dose-dependent effect”, the inhibition (PANC-1 [15]) was “Dose-dependent effect” and the AUCt [16] was 3326.13 ng·mL·h. For the same molecule, the inhibition at 10 µM (BXPC-3 [17]) was 70% and the Activity (NCI-H526) was “Active”.
